{"data": "Results collected from several papers", "organism": "Pseudomonas aeruginosa", "observed": "microbial growth", "note": "Each line is one published result; the experiments were not run side by side."}
{"SMILES": "CCCCCCNC(=S)Nc1cccc(-c2cc(C(=O)OC)no2)c1", "assay": "broth dilution", "system": "ATCC27853", "MIC": "> 64 µg/mL"}
{"SMILES": "Cc1cc(/C=C2\\Sc3ccccc3N2CCCN2CCC(C)CC2)c2ccccc2[n+]1C.[I-]", "assay": "broth dilution", "system": "ATCCBAA2108", "conditions": "drug-resistant strain", "MIC": "64 µg/mL"}
{"SMILES": "COC(=O)c1cc(-c2cccc(NC(=S)Nc3ccccc3)c2)on1", "assay": "broth dilution", "system": "ATCC27853", "MIC": "> 64 µg/mL"}
{"SMILES": "CO[C@H]1/C=C/O[C@@]2(C)Oc3c(C)c(O)c4c(O)c(c(/C=N/N5CCN(C)CC5)c(O)c4c3C2=O)NC(=O)/C(C)=C\\C=C\\[C@H](C)[C@H](O)[C@@H](C)[C@@H](O)[C@@H](C)[C@H](OC(C)=O)[C@@H]1C", "assay": "broth dilution", "system": "ATCCBAA2108", "conditions": "drug-resistant strain", "MIC": "> 64 µg/mL"}
{"SMILES": "CCOC(=O)c1nnn(-c2cccc(NC(=O)Nc3ccc(Cl)c(Cl)c3)c2)c1C", "assay": "broth dilution", "system": "ATCC27853", "MIC": "> 64 µg/mL"}
{"SMILES": "CCCCCCCCCCCC(=O)OC[C@H]1O[C@@H](n2cc(C)c(=O)[nH]c2=O)C[C@@H]1OC(=O)c1ccc(C(C)(C)C)cc1", "assay": "broth dilution", "MIC": "8 µg/mL"}
{"SMILES": "CC(=O)C1=C(O)C(CC(C)C)NC1=O (stereo not drawn)", "system": "PA01", "MIC": "> 200 µg/mL"}
{"SMILES": "CN[C@H](CC(C)C)C(=O)N[C@H]1C(=O)N[C@@H](CC(N)=O)C(=O)N[C@H]2C(=O)N[C@H]3C(=O)N[C@H](C(=O)N[C@H](C(=O)O)c4cc(O)cc(O)c4-c4cc3ccc4O)[C@H](O)c3ccc(c(Cl)c3)Oc3cc2cc(c3O[C@@H]2O[C@H](CO)[C@@H](O)[C@H](O)[C@H]2O[C@H]2C[C@](C)(N)[C@H](O)[C@H](C)O2)Oc2ccc(cc2Cl)[C@H]1O", "assay": "broth dilution", "system": "ATCCBAA2108", "conditions": "drug-resistant strain", "MIC": "> 64 µg/mL"}
{"SMILES": "Nc1nc(-c2ccc(NC(=O)Nc3cccc(-c4c[nH]c(N)n4)c3F)cc2F)c[nH]1", "assay": "broth dilution", "system": "PAO1", "MIC": "> 200 µM"}
{"SMILES": "CC1(C)S[C@@H]2[C@H](NC(=O)C(C(=O)O)c3ccccc3)C(=O)N2[C@H]1C(=O)O (stereo partly drawn)", "MIC": "50 µg/mL"}
{"SMILES": "Cc1cc(/C=C2\\Sc3ccccc3N2CCCN2CCCCC2)c2ccccc2[n+]1C.[I-]", "assay": "broth dilution", "system": "ATCCBAA2108", "conditions": "drug-resistant strain", "MIC": "64 µg/mL"}
{"SMILES": "CCCCCCC#Cc1cncc(-c2nnc(Sc3ccc([N+](=O)[O-])cc3[N+](=O)[O-])n2C)c1", "MIC": "≥ 20 µg/mL"}
{"SMILES": "COC(=O)c1cc(-c2cccc(NC(=O)Nc3ccccc3F)c2)on1", "assay": "broth dilution", "system": "ATCC27853", "MIC": "> 64 µg/mL"}
{"SMILES": "C[C@@H](O)[C@H]1C(=O)N2C(C(=O)O)=C(S[C@@H]3CN[C@H](C(=O)N(C)C)C3)[C@H](C)[C@H]12", "MIC": "2 µg/mL"}
{"SMILES": "CC1(C)SC2C(NC(=O)C(NC(=O)C3=C(O)CN(c4ccccc4)C3=O)c3ccccc3)C(=O)N2C1C(=O)O (stereo not drawn)", "MIC": "100 µg/mL"}
